Values after ≈ are worked out from the molar mass of the structure shown.
How the values were obtained:
HUVEC [1] = assay: Growth inhibitory activity against human umbilical vein endothelial cells (HUVEC) proliferation using MTT colorimetric method; format: functional, cell-based
How it was run: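 HUVEC seeded at 10,000 cells/well in growth-factor-containing EGM-2 and left 4 h to adhere. Compounds diluted in medium were added, followed by 72 h incubation at 37 in humidified 5% CO2. Viability was read by MTT colorimetric assay. IC50 came from nonlinear regression.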

HUVEC [2] = assay: Percentage inhibition against growth factor induced tube formation by human umbilical vein endothelial cells (HUVEC) at 10 ug/mL concentration; format: functional
How it was run: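 HUVEC plated at 5000 cells/well on solidified Matrigel and incubated 16 h at 37 in humidified 5% CO2, with compound at 10 μg/mL, in triplicate. Cells were then stained with toluidine blue in 4% paraformaldehyde and photographed. A blinded observer counted tube branches per well. Inhibition was expressed relative to untreated control.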

Q: How did the IC50 (HUVEC [1]) turn out when CC1(C)CCC[C@]2(C)[C@H]3CC(=O)O[C@]3(C)CC[C@@H]12 was run?
A: Its IC50 is greater than 50 µg/mL.

Q: For C=C1[C@H](O[Si](C)(C)C(C)(C)C)C[C@H]2C(C)(C)CCC[C@]2(C)[C@H]1/C=C/c1ccoc1, which inhibition at 10 µg/mL (HUVEC [2]) is on record?
A: The inhibition at 10 µg/mL was 5%.

Q: And the IC50 (HUVEC [1])?
A: The IC50 was greater than 50 µg/mL.

Q: What does the source list for C=C1[C@@H](O[Si](C)(C)C(C)(C)C)C[C@H]2C(C)(C)CCC[C@]2(C)[C@H]1C[C@@H](O)c1ccoc1?
A: inhibition at 10 µg/mL (HUVEC [2]): 10%; IC50 (HUVEC [1]): 3.76 µg/mL (≈ 8.69 µM)

Q: Which inhibition at 10 µg/mL (HUVEC [2]) does the source give for C=C1[C@@H](O)C[C@H]2C(C)(C)CCC[C@]2(C)[C@H]1C[C@@H](O)c1ccoc1 here?
A: Its inhibition at 10 µg/mL is 0%.

Q: What about the IC50 (HUVEC [1]) of the same compound?
A: The IC50 was 15 µg/mL (≈ 47.2 µM).

Q: Which results are given for C=C1[C@@H](O)C[C@H]2C(C)(C)CCC[C@]2(C)[C@H]1C[C@H](O)c1ccoc1?
A: inhibition at 10 µg/mL (HUVEC [2]): 10%; IC50 (HUVEC [1]): 29.7 µg/mL (≈ 93.2 µM)

Q: Which results are given for C=C1[C@@H](O[Si](C)(C)C(C)(C)C)C[C@H]2C(C)(C)CCC[C@]2(C)[C@H]1/C=C/c1ccoc1?
A: inhibition at 10 µg/mL (HUVEC [2]): 22%; IC50 (HUVEC [1]): > 50 µg/mL

Q: What does the source list for C=C1[C@@H](O[Si](C)(C)C(C)(C)C)C[C@H]2C(C)(C)CCC[C@]2(C)[C@H]1C[C@H](O)c1ccoc1?
A: inhibition at 10 µg/mL (HUVEC [2]): 20%; IC50 (HUVEC [1]): 7.71 µg/mL (≈ 17.8 µM)

Q: What does the source list for C=C1[C@H](O)C[C@H]2C(C)(C)CCC[C@]2(C)[C@H]1/C=C/c1ccoc1?
A: inhibition at 10 µg/mL (HUVEC [2]): 90%; IC50 (HUVEC [1]): 3.12 µg/mL (≈ 10.4 µM)

Q: Which results are given for C=C1[C@@H](O)C[C@H]2C(C)(C)CCC[C@]2(C)[C@H]1/C=C/c1ccoc1 [CORONARIN A]?
A: inhibition at 10 µg/mL (HUVEC [2]): 55%; IC50 (HUVEC [1]): 4.22 µg/mL (≈ 14 µM)

Q: For C=C[C@](C)(O)CC[C@@H]1[C@@]2(C)CCCC(C)(C)[C@@H]2CC[C@@]1(C)O [SCLAREOL], which IC50 (HUVEC [1]) is on record?
A: The IC50 was greater than 50 µg/mL.

— ChEMBL document CHEMBL1145734, “A study on the synthesis of antiangiogenic (+)-coronarin A and congeners from (+)-sclareolide” (Bioorg Med Chem Lett, 2003)
